{"source": "paper PMC5858725", "about": "(Biochemistry, 2017)", "key": {"opt-WT CYP3A4 [1]": {"target": "T1, opt-WT CYP3A4 (Homo sapiens, UniProt P08684)", "assay": "Stopped flow ligand binding kinetics, opt-WT CYP3A4", "conditions": "for Percentage of absorbance change observed during the fast kinetic phase / Percentage of absorbance change observed during the slow kinetic phase: 40 μM ligand"}, "WT CYP3A4 [2]": {"test_system": "WT CYP3A4", "conditions": "cited from earlier work"}, "Cys-less CYP3A4 [3]": {"target": "T2, Cys-less CYP3A4 (Homo sapiens, UniProt P08684, C239T/C377A/C468S/C58A/C64M/C98A)"}, "Cys-less CYP3A4 [4]": {"target": "T2, Cys-less CYP3A4", "assay": "Stopped flow ligand binding kinetics, Cys-less CYP3A4", "conditions": "for Percentage of absorbance change observed during the fast kinetic phase / Percentage of absorbance change observed during the slow kinetic phase: 40 μM ligand"}, "opt-WT CYP3A4 [5]": {"target": "T1, opt-WT CYP3A4"}, "WT CYP3A4 [6]": {"test_system": "WT CYP3A4", "assay": "Stopped flow ligand binding kinetics, WT CYP3A4", "parameters": "species or system human", "conditions": "for Percentage of absorbance change observed during the fast kinetic phase / Percentage of absorbance change observed during the slow kinetic phase: 40 μM ligand"}, "Cys-less CYP3A4 [7]": {"target": "T2, Cys-less CYP3A4", "assay": "BFC O-debenzylase activity in reconstituted system with CPR", "type": "biochemical", "conditions": "0.1–0.6 M phosphate pH 7.4, all studied conditions; relative to WT and opt-WT", "method_in_brief": "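N-terminally truncated (Δ3–22) CYP3A4 carrying C58A/C64M/C98A/C239T/C377A/C468S, co-expressed with GroESL in E. coli C41(DE3). […] Lipid-free reconstitution with rat cytochrome P450 reductase. Substrate 7-benzyloxy(4-trifluoromethyl)coumarin, O-debenzylated to a fluorescent product that is read fluorimetrically.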"}, "CPR": {"test_system": "CPR", "assay": "Kinetics of CYP3A4 reduction with CPR", "type": "biochemical, rat", "conditions": "anaerobic"}, "[8]": {"conditions": "2 μM CYP3A4 mixed with 40 μM ligand, 0.6 M phosphate pH 7.4"}, "[9]": {"conditions": "CO-saturated 0.1 M phosphate pH 7.4, 1 μM CYP3A4 and CPR, 30 μM MDZ, 100 μM NADPH"}}, "note": "Read-outs that look alike come from different tables or passages of the source.", "data": [{"molecule": "CC(C)C[C@H]1C(=O)N2CCC[C@H]2[C@]2(O)O[C@](NC(=O)[C@@H]3C=C4c5cccc6[nH]c(Br)c(c56)C[C@H]4N(C)C3)(C(C)C)C(=O)N12", "note": "[BEC, bromoergocryptine]", "values": [{"measurement": "Percentage of absorbance change observed during the fast kinetic phase", "setting": "opt-WT CYP3A4 [1]; 0.1 M phosphate pH 7.4", "value": 49, "unit": "%"}, {"measurement": "Percentage of absorbance change observed during the slow kinetic phase", "setting": "opt-WT CYP3A4 [1]; 0.1 M phosphate pH 7.4", "value": 51, "unit": "%"}, {"measurement": "Kd", "setting": "WT CYP3A4 [2]; read-out: Equilibrium Titrations, Ks, determined previously", "value": 300, "unit": "nM"}, {"measurement": "affinity lower than WT (from Ks)", "setting": "Cys-less CYP3A4 [3]", "value": "1.5–2 fold"}, {"measurement": "Kd", "setting": "Cys-less CYP3A4 [3]; pH 7.4", "value": "450 ± 60", "unit": "nM"}, {"measurement": "Percentage of absorbance change observed during the fast kinetic phase", "setting": "Cys-less CYP3A4 [4]; 0.1 M phosphate pH 7.4", "value": 54, "unit": "%"}, {"measurement": "Percentage of absorbance change observed during the slow kinetic phase", "setting": "Cys-less CYP3A4 [4]; 0.1 M phosphate pH 7.4", "value": 46, "unit": "%"}, {"measurement": "affinity lower than WT (from Ks)", "setting": "opt-WT CYP3A4 [5]", "value": "1.5–2 fold"}, {"measurement": "Kd", "setting": "opt-WT CYP3A4 [5]; pH 7.4", "value": "770 ± 140", "unit": "nM"}, {"measurement": "Percentage of absorbance change observed during the fast kinetic phase", "setting": "WT CYP3A4 [6]; 0.1 M phosphate pH 7.4", "value": 52, "unit": "%"}, {"measurement": "Percentage of absorbance change observed during the slow kinetic phase", "setting": "WT CYP3A4 [6]; 0.1 M phosphate pH 7.4", "value": 48, "unit": "%"}]}, {"molecule": "O=c1cc(C(F)(F)F)c2ccc(OCc3ccccc3)cc2o1", "note": "[BFC, 7-benzyloxy-(4-trifluoromethyl)coumarin]", "values": [{"measurement": "BFC oxidation (debenzylation) by Cys-less CYP3A4, faster than WT and opt-WT", "setting": "Cys-less CYP3A4 [7]", "value": "6–8 fold"}]}, {"molecule": "Cc1ncc2n1-c1ccc(Cl)cc1C(c1ccccc1F)=NC2", "note": "[MDZ, midazolam]", "values": [{"measurement": "Ligand Binding Kinetics, kfast", "setting": "opt-WT CYP3A4 [1]; [8]", "value": "0.26 ± 0.03", "unit": "s⁻¹"}, {"measurement": "Ligand Binding Kinetics, kslow", "setting": "opt-WT CYP3A4 [1]; [8]", "value": "0.027 ± 0.004", "unit": "s⁻¹"}, {"measurement": "Percentage of absorbance change observed during the fast kinetic phase", "setting": "opt-WT CYP3A4 [1]; 0.1 M phosphate pH 7.4", "value": 43, "unit": "%"}, {"measurement": "Percentage of absorbance change observed during the slow kinetic phase", "setting": "opt-WT CYP3A4 [1]; 0.1 M phosphate pH 7.4", "value": 57, "unit": "%"}, {"measurement": "Percentage of absorbance change observed during the fast kinetic phase", "setting": "opt-WT CYP3A4 [1]; 0.6 M phosphate pH 7.4", "value": 49, "unit": "%"}, {"measurement": "Percentage of absorbance change observed during the slow kinetic phase", "setting": "opt-WT CYP3A4 [1]; 0.6 M phosphate pH 7.4", "value": 51, "unit": "%"}, {"measurement": "Kd", "setting": "WT CYP3A4 [2]; read-out: Equilibrium Titrations, Ks, 0.1 M phosphate, determined previously", "value": 4800, "unit": "nM"}, {"measurement": "Kd", "setting": "WT CYP3A4 [2]; read-out: Equilibrium Titrations, Ks, 0.6 M phosphate, determined previously", "value": 1800, "unit": "nM"}, {"measurement": "Ligand Binding Kinetics, kfast", "setting": "Cys-less CYP3A4 [4]; [8]", "value": "0.27 ± 0.02", "unit": "s⁻¹"}, {"measurement": "Ligand Binding Kinetics, kslow", "setting": "Cys-less CYP3A4 [4]; [8]", "value": "0.036 ± 0.003", "unit": "s⁻¹"}, {"measurement": "Percentage of absorbance change observed during the fast kinetic phase", "setting": "Cys-less CYP3A4 [4]; 0.1 M phosphate pH 7.4", "value": 40, "unit": "%"}, {"measurement": "Percentage of absorbance change observed during the slow kinetic phase", "setting": "Cys-less CYP3A4 [4]; 0.1 M phosphate pH 7.4", "value": 60, "unit": "%"}, {"measurement": "Percentage of absorbance change observed during the fast kinetic phase", "setting": "Cys-less CYP3A4 [4]; 0.6 M phosphate pH 7.4", "value": 43, "unit": "%"}, {"measurement": "Percentage of absorbance change observed during the slow kinetic phase", "setting": "Cys-less CYP3A4 [4]; 0.6 M phosphate pH 7.4", "value": 57, "unit": "%"}, {"measurement": "Ligand Binding Kinetics, kfast", "setting": "WT CYP3A4 [6]; [8]", "value": "3.4 ± 0.3", "unit": "s⁻¹"}, {"measurement": "Ligand Binding Kinetics, kslow", "setting": "WT CYP3A4 [6]; [8]", "value": "0.23 ± 0.04", "unit": "s⁻¹"}, {"measurement": "Percentage of absorbance change observed during the fast kinetic phase", "setting": "WT CYP3A4 [6]; 0.1 M phosphate pH 7.4", "value": 70, "unit": "%"}, {"measurement": "Percentage of absorbance change observed during the slow kinetic phase", "setting": "WT CYP3A4 [6]; 0.1 M phosphate pH 7.4", "value": 30, "unit": "%"}, {"measurement": "Percentage of absorbance change observed during the fast kinetic phase", "setting": "WT CYP3A4 [6]; 0.6 M phosphate pH 7.4", "value": 82, "unit": "%"}, {"measurement": "Percentage of absorbance change observed during the slow kinetic phase", "setting": "WT CYP3A4 [6]; 0.6 M phosphate pH 7.4", "value": 18, "unit": "%"}]}, {"molecule": "CC(C)c1nc(CN(C)C(=O)N[C@H](C(=O)N[C@@H](Cc2ccccc2)C[C@H](O)[C@H](Cc2ccccc2)NC(=O)OCc2cncs2)C(C)C)cs1", "note": "[RIT, ritonavir]", "values": [{"measurement": "Percentage of absorbance change observed during the fast kinetic phase", "setting": "WT CYP3A4 [6]; 0.1 M phosphate pH 7.4", "value": 70, "unit": "%"}, {"measurement": "Percentage of absorbance change observed during the slow kinetic phase", "setting": "WT CYP3A4 [6]; 0.1 M phosphate pH 7.4", "value": 30, "unit": "%"}]}, {"molecule": "Cys-less: C58A/C64M/C98A/C239T/C377A/C468S variant of CYP3A4 from codon-optimized synthetic gene (protein, UniProt P08684 2-503, looked up, variant C58A C64M C98A C239T C377A C468S, Δ3–22 truncation) Cytochrome P450 3A4: ALIPDLAMETWLLLAVSLVLLYLYGTHSHGLFKKLGIPGPTPLPFLGNILSYHKGFAMFDMEMHKKYGKVWGFYDGQQPVLAITDPDMIKTVLVKEAYSVFTNRRPFGPVGFMKSAISIAEDEEWKRLRSLLSPTFTSGKLKEMVPIIAQYGDVLVRNLRREAETGKPVTLKDVFGAYSMDVITSTSFGVNIDSLNNPQDPFVENTKKLLRFDFLDPFFLSITVFPFLIPILEVLNITVFPREVTNFLRKSVKRMKESRLEDTQKHRVDFLQLMIDSQNSKETESHKALSDLELVAQSIIFIFAGYETTSSVLSFIMYELATHPDVQQKLQEEIDAVLPNKAPPTYDTVLQMEYLDMVVNETLRLFPIAMRLERVAKKDVEINGMFIPKGVVVMIPSYALHRDPKYWTEPEKFLPERFSKKNKDNIDPYIYTPFGSGPRNCIGMRFALMNMKLALIRVLQNFSFKPSKETQIPLKLSLGGLLQPEKPVVLKVESRDGTVSGA", "values": [{"measurement": "First Electron Transfer from CPR, kfast", "setting": "CPR; [9]", "value": "1.22 ± 0.03", "unit": "min⁻¹"}, {"measurement": "First Electron Transfer from CPR, kslow", "setting": "CPR; [9]", "value": "0.22 ± 0.02", "unit": "min⁻¹"}, {"measurement": "First Electron Transfer from CPR, percentage of absorbance change in the fast phase", "setting": "CPR; CO-saturated 0.1 M phosphate pH 7.4, 30 μM MDZ", "value": 64, "unit": "%"}]}]}
